31 compounds from ChEMBL document CHEMBL1122988, “Studies on antianaphylactic agents. 7. Synthesis of antiallergic 5-oxo-5H-[1]benzopyrano[2,3-b]pyridines” (1985) can be followed below.

Where only a bound is given, the exact number is not on record here.

Assay type in all cases: functional
For assay [1], the system named is Rattus norvegicus. The experiment in a line: Anti-passive cutaneous anaphylaxis activity in rat (intravenous administration). To be noted: read-out: ID50 (the source's name). The essentials:
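Male Sprague-Dawley rats (8 weeks, ~280 g) were sensitized passively. Antiserum was raised with egg albumin im plus killed B. pertussis ip, and diluted fourfold. Four 0.05-mL intradermal dorsal injections were given, with a 72-h latency. Challenge was iv with 5 mg egg albumin plus 10 mg Evans blue in 1 mL saline. Drug in saline or PEG 400 was given iv immediately before challenge. Dye leakage area was read at 30 min. ID50 came from a least-squares log dose–area fit.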

Assay [2] relates to Rattus norvegicus. Put plainly: Compound was evaluated for anti passive cutaneous anaphylaxis activity in nonfasted rat, administered through intravenous route. To be noted: oral, in the assay text read “oral” for “intravenous”, read-out: ID50 (the source's name).
Assay [3] concerns Rattus norvegicus. The experiment in a line: Compound was evaluated for anti passive cutaneous anaphylaxis activity in fasted rats administered oral route. To be noted: read-out: ID50 (the source's name). Put shortly:
(§1)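 Homologous rat PCA in male Sprague-Dawley rats (8 weeks, ~280 g). Skin sites received 72 h of exposure to fourfold-diluted egg albumin antiserum. Drug was suspended in 5% gum arabic and given orally 5 min before iv challenge with egg albumin and Evans blue. Rats were bled 30 min later and dye leakage area (mm2) was measured. ID50 came from least-squares log dose regression, with Fieller fiducial limits.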

For assay [4], the system named is Rattus norvegicus. The experiment in a line: Compound was evaluated for anti passive cutaneous anaphylaxis activity in nonfasted rats administered oral route. The conditions noted are these: read-out: ID50 (the source's name). The essentials: as §1
The test system of assay [5] is Rattus norvegicus. The experiment in a line: Compound was evaluated for anti passive cutaneous anaphylaxis activity in fasted rat, administered through intravenous route. To be noted: oral, in the assay text read “oral” for “intravenous”, read-out: ID50 (the source's name).

For the compound `CNc1nc2oc3ccc(C(C)C)cc3c(=O)c2cc1C(=O)O`, the ED50 in the assay with Rattus norvegicus [1] was 0.39 mg/kg.

Regarding `CCc1ccc2oc3nc(N)c(C(=O)O)cc3c(=O)c2c1`, the ED50 in the assay with Rattus norvegicus [2] is 5.4 mg/kg; in the assay on Rattus norvegicus [1], 0.14 mg/kg.

With `O=C(O)c1cnc2oc3ccccc3c(=O)c2c1`, the ED50 in the assay with Rattus norvegicus [1] turned out to be 0.63 mg/kg.

For `O=c1c2ccccc2oc2ncc(-c3nn[nH]n3)cc12`, in the assay on Rattus norvegicus [1], the ED50 was determined as 0.44 mg/kg.

With `Cc1ccc2oc3nc(O)c(C(=O)O)cc3c(=O)c2c1`, the ED50 in the assay on Rattus norvegicus [1] worked out at 0.1 mg/kg.

On to `CCONc1nc2oc3ccc(C(C)C)cc3c(=O)c2cc1C(=O)O`, for which the ED50 with Rattus norvegicus [1] stood at 0.014 mg/kg.

In the case of `CONc1nc2oc3ccc(C(C)C)cc3c(=O)c2cc1C(=O)O`, the ED50 amounted to 0.59 mg/kg in the assay on Rattus norvegicus [3], 4.6 mg/kg with Rattus norvegicus [4] and 0.0076 mg/kg in the assay on Rattus norvegicus [1].

In the case of `CCc1ccc2oc3nc(C)c(C(=O)O)cc3c(=O)c2c1`, the ED50 with Rattus norvegicus [1] was found to be 0.73 mg/kg.

Consider `CCc1ccc(O)c(C(=O)c2cc(C(=O)O)c(C)nc2O)c1`, for which, in the assay on Rattus norvegicus [1], the ED50 was more than 20 mg/kg.

`CCc1ccc2oc3nc(OC)c(C(=O)O)cc3c(=O)c2c1`: in the assay with Rattus norvegicus [1], the ED50 worked out at 0.5 mg/kg.

`COc1ccc2oc3nc(O)c(C(=O)O)cc3c(=O)c2c1`: in the assay with Rattus norvegicus [1], the ED50 is 0.042 mg/kg.

Consider `CC(C)c1ccc2oc3nc(O)c(C(=O)O)cc3c(=O)c2c1`, for which the ED50 in the assay on Rattus norvegicus [1] amounted to 0.02 mg/kg.

Consider `O=C(O)c1cc2c(=O)c3ccccc3oc2nc1O`, for which the ED50 with Rattus norvegicus [1] came to 0.62 mg/kg.

On to `CCc1ccc2oc3nc(O)c(C(=O)O)cc3c(=O)c2c1`, for which the ED50 in the assay with Rattus norvegicus [1] stood at 0.041 mg/kg.

On to `CC(C)(C)c1ccc2oc3ncc(-c4nn[nH]n4)cc3c(=O)c2c1`, for which the values for the ED50 in the assay on Rattus norvegicus [4] and in the assay with Rattus norvegicus [1] were 6 mg/kg and 0.047 mg/kg, respectively.

Turning to `CCc1ccc2oc3ncc(-c4nn[nH]n4)cc3c(=O)c2c1`, the ED50 with Rattus norvegicus [4] is 6.4 mg/kg; in the assay with Rattus norvegicus [1] it was 0.11 mg/kg.

With `CC(C)c1ccc2oc3ncc(C(=O)O)cc3c(=O)c2c1`, the figures for the ED50 in the assay with Rattus norvegicus [4] and with Rattus norvegicus [1] were 1.2 mg/kg and 0.059 mg/kg, respectively.

As to `Cc1cc(C)c2oc3ncc(-c4nn[nH]n4)cc3c(=O)c2c1`, the ED50 with Rattus norvegicus [1] turned out to be 0.31 mg/kg.

`CC(C)c1ccc2oc3nc(N)c(-c4nn[nH]n4)cc3c(=O)c2c1`: in the assay on Rattus norvegicus [1], the ED50 was 0.064 mg/kg.

With `CONc1nc2oc3ccc(C(C)C)cc3c(=O)c2cc1-c1nn[nH]n1`, the ED50 in the assay with Rattus norvegicus [1] came out at 0.19 mg/kg.

`CCCCONc1nc2oc3ccc(C(C)C)cc3c(=O)c2cc1C(=O)O`: the ED50 with Rattus norvegicus [4] stood at 3.5 mg/kg; with Rattus norvegicus [1], 0.028 mg/kg.

With `COc1cccc2c(=O)c3cc(C(=O)O)c(O)nc3oc12`, in the assay with Rattus norvegicus [1], the ED50 amounted to 0.1 mg/kg.

As to `COc1cccc2c(=O)c3cc(C(=O)O)c(N)nc3oc12`, the ED50 in the assay with Rattus norvegicus [1] worked out at 0.45 mg/kg.

`Cc1cc(C)c2oc3nc(O)c(C(=O)O)cc3c(=O)c2c1`: the ED50 in the assay on Rattus norvegicus [1] came to 0.12 mg/kg.

Take `O=c1c2cc(-c3nn[nH]n3)cnc2oc2ccc3ccccc3c12`: in the assay on Rattus norvegicus [1], the ED50 turned out to be 0.84 mg/kg.

As to `CC(C)c1ccc2oc3nc(NO)c(C(=O)O)cc3c(=O)c2c1`, the figures for the ED50 in the assay on Rattus norvegicus [4] and in the assay on Rattus norvegicus [1] were 1 mg/kg and 0.018 mg/kg, respectively.

With `CC(C)c1ccc2oc3ncc(-c4nn[nH]n4)cc3c(=O)c2c1`, the values for the ED50 in the assay on Rattus norvegicus [3], in the assay with Rattus norvegicus [4] and with Rattus norvegicus [1] were 0.034 mg/kg, 0.46 mg/kg and 0.0096 mg/kg, respectively.

`CCCCc1ccc2oc3nc(N)c(C(=O)O)cc3c(=O)c2c1`: in the assay with Rattus norvegicus [1], the ED50 came out at 1.1 mg/kg.

As for `CCc1ccc2oc3ncc(C(=O)O)cc3c(=O)c2c1`, the figures for the ED50 in the assay on Rattus norvegicus [2], in the assay with Rattus norvegicus [1] and with Rattus norvegicus [5] were 0.95 mg/kg, 0.034 mg/kg and 0.18 mg/kg, respectively.

For `CC(C)c1ccc2oc3nc(N)c(C(=O)O)cc3c(=O)c2c1` [AMLEXANOX], the values for the ED50 in the assay with Rattus norvegicus [3], in the assay on Rattus norvegicus [4] and in the assay on Rattus norvegicus [1] were 0.73 mg/kg, 6.1 mg/kg and 0.032 mg/kg, respectively.

As to `O=C([O-])c1cc(=O)c2c(OCC(O)COc3cccc4oc(C(=O)[O-])cc(=O)c34)cccc2o1.[Na+].[Na+]` [CROMOLYN SODIUM], the ED50 in the assay with Rattus norvegicus [1] turned out to be 1.4 mg/kg.
